The subject of data set [1] is PC-3. As to the kind of experiment: Antitumor activity against human PC3 cells after 5 days by MTT assay. It counts as functional, cell-based. Particulars: PC-3, 120 h. In a few lines: (§1)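 Five human cancer lines (prostate PC-3, glioblastoma U373-MG, colorectal LoVo, NSCLC A549, breast MCF-7) plated at 10⁴ to 3×10⁴ cells/mL depending on cell type, allowed 24 h to attach, then cultured 120 h with or without drug at nine concentrations. MTT reduction to formazan read at 570 nm (reference 630 nm).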
Background: Tetrazolium assays rely on reduction of a dye to a coloured formazan, in cell work by metabolically active cells.

Data set [2] in a line: Antitumor activity against human U373MG cells after 5 days by MTT assay. It counts as functional, cell-based, U-373MG ATCC. Particulars: U373 MG, 120 h. In a few lines:
as §1

Data set [3] has as its system LoVo. Briefly: Antitumor activity against human LoVo cells after 5 days by MTT assay. It counts as functional, cell-based. Particulars: 120 h. In a few lines:
as §1

The subject of data set [4] is A549. As to the kind of experiment: Antitumor activity against human A549 cells after 5 days by MTT assay. Particulars: A549, 120 h. The data set is classed as functional, cell-based. The procedure, abridged:
as §1

Data set [5] relates to MCF7. Briefly: Antitumor activity against human MCF7 cells after 5 days by MTT assay. It counts as functional, cell-based. Particulars: MCF7, 120 h. In a few lines:
as §1

The nature of data set [6]: Toxicity in ip dosed B6D2F1 mouse assessed as maximum tolerated dose after 28 days. The data set is classed as organism-based. Particulars: in vivo. In a few lines: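 Healthy mice, three per group, each given a single ip dose and observed for up to 28 days. The MTD index is the highest single dose given without causing any deaths in the group.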
The subject of data set [7] is HeLa. Briefly: Inhibition of human HeLa cell proliferation assessed as bromodeoxyuridine incorporation during DNA synthesis after 48 hrs by ELISA. The data set is classed as functional, cell-based.
The test system of the next data set is MG-63. As to the kind of experiment: Inhibition of human MG63 cell proliferation assessed as bromodeoxyuridine incorporation during DNA synthesis after 48 hrs by ELISA. The data set is classed as functional, cell-based. Particulars: MG-63, 48 h. (An ELISA detects its analyte on a solid surface through an enzyme-linked reagent.)
In data set [8] the test system is NCI-H460. Briefly: Inhibition of human NCI-H460 cell proliferation by sulphorodhamine B assay. It counts as functional, cell-based.
Data set [9] deals with HeLa. As to the kind of experiment: Inhibition of human HeLa cell proliferation. It counts as functional, cell-based.
In data set [10] the test system is MCF7. Briefly: Inhibition of human MCF7 cell proliferation by MTT assay. The data set is classed as functional, cell-based.
Data set [11] has as its system MCF7. As to the kind of experiment: Inhibition of human MCF7 cell proliferation after 5 days by MTT assay. The data set is classed as functional, cell-based. Particulars: MCF7, 120 h. In a few lines:
as §1

The next data set has as its system A-431. Briefly: Inhibition of human A431 cell proliferation by MTT assay. The data set is classed as functional, cell-based.
The next data set relates to EJ. Briefly: Inhibition of human EJ cell proliferation by MTT assay. The data set is classed as functional, cell-based.
In a further data set the test system is SW480. Briefly: Inhibition of human SW480 cell proliferation by MTT assay. It counts as functional, cell-based.
Another data set has as its system KB. Briefly: Inhibition of human KB cell proliferation by MTT assay. It counts as functional, cell-based.
The subject of another data set is SK-MEL. Briefly: Inhibition of human SK-MEL cell proliferation by MTT assay. The data set is classed as functional, cell-based.
The next data set has as its system MC3T3-E1. As to the kind of experiment: Inhibition of mouse MC3T3-E1 cell proliferation after 48 to 72 hrs. It counts as functional, cell-based.
Data set [12] in a line: Inhibition of mouse NIH/3T3 cell proliferation by MTT assay. Particulars: NIH3T3. It counts as cell-based.
The next data set deals with V79. As to the kind of experiment: Inhibition of chinese hamster V79 cell proliferation assessed as bromodeoxyuridine incorporation during DNA synthesis after 48 hrs by ELISA. Particulars: Cricetulus griseus, V79, 48 h.
A further data set deals with K562. As to the kind of experiment: Inhibition of human K562 cell proliferation by sulphorodhamine B assay. It counts as functional, cell-based.
The test system of data set [13] is NCI-H460. Briefly: Induction of apoptosis in human NCI-H460 cells at 120 uM by sulphorodhamine B assay. The data set is classed as functional.
Data set [14] addresses DNA topoisomerase 2-alpha (Homo sapiens) (UniProt P11388). As to the kind of experiment: Inhibition of topoisomerase 2-mediated DNA relaxation activity in human HeLa cells by Oomori method. The data set is classed as cell-based.
The nature of data set [15]: Stability in phosphate buffer of pH 7.4 after 6 days. Particulars: read-out: Stability. The data set is classed as physicochemical. In a few lines:
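Compound dissolved at 1 mM in DMSO, diluted with phosphate buffer pH 7.4 to 1 mL, incubated sealed at 37 °C for 6 days. A t0 aliquot was held at 4 °C. HPLC with 280 nm detection and duplicate injections, with expected degradation products as references. Stability is taken as compound peak area over (compound + degradation product) peak area.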

The subject of data set [16] is PC-3. Briefly: Ratio of ciprofloxacin IC50 to compound IC50 for human PC3 cells. It counts as functional.
The test system of another data set is U373 MG. As to the kind of experiment: Ratio of ciprofloxacin IC50 to compound IC50 for human U373MG cells. The data set is classed as functional, U-373MG ATCC.
In data set [17] the test system is LoVo. Briefly: Ratio of ciprofloxacin IC50 to compound IC50 for human LoVo cells. It counts as functional.
The subject of data set [18] is A549. Briefly: Ratio of ciprofloxacin IC50 to compound IC50 for human A549 cells. It counts as functional.
The test system of data set [19] is MCF7. As to the kind of experiment: Ratio of ciprofloxacin IC50 to compound IC50 for human MCF7 cells. The data set is classed as functional.
In data set [20] the test system is HT-29. As to the kind of experiment: Inhibition of human HT-29 cell proliferation. The data set is classed as functional, cell-based.
The target of data set [21] is DNA topoisomerase 2-alpha (Homo sapiens) (UniProt P11388). Briefly: Inhibition of human topoisomerase 2 assessed as conversion of catenated to decatenated form of kDNA.
Sequence of DNA topoisomerase 2-alpha (Homo sapiens) (P11388 whole entry): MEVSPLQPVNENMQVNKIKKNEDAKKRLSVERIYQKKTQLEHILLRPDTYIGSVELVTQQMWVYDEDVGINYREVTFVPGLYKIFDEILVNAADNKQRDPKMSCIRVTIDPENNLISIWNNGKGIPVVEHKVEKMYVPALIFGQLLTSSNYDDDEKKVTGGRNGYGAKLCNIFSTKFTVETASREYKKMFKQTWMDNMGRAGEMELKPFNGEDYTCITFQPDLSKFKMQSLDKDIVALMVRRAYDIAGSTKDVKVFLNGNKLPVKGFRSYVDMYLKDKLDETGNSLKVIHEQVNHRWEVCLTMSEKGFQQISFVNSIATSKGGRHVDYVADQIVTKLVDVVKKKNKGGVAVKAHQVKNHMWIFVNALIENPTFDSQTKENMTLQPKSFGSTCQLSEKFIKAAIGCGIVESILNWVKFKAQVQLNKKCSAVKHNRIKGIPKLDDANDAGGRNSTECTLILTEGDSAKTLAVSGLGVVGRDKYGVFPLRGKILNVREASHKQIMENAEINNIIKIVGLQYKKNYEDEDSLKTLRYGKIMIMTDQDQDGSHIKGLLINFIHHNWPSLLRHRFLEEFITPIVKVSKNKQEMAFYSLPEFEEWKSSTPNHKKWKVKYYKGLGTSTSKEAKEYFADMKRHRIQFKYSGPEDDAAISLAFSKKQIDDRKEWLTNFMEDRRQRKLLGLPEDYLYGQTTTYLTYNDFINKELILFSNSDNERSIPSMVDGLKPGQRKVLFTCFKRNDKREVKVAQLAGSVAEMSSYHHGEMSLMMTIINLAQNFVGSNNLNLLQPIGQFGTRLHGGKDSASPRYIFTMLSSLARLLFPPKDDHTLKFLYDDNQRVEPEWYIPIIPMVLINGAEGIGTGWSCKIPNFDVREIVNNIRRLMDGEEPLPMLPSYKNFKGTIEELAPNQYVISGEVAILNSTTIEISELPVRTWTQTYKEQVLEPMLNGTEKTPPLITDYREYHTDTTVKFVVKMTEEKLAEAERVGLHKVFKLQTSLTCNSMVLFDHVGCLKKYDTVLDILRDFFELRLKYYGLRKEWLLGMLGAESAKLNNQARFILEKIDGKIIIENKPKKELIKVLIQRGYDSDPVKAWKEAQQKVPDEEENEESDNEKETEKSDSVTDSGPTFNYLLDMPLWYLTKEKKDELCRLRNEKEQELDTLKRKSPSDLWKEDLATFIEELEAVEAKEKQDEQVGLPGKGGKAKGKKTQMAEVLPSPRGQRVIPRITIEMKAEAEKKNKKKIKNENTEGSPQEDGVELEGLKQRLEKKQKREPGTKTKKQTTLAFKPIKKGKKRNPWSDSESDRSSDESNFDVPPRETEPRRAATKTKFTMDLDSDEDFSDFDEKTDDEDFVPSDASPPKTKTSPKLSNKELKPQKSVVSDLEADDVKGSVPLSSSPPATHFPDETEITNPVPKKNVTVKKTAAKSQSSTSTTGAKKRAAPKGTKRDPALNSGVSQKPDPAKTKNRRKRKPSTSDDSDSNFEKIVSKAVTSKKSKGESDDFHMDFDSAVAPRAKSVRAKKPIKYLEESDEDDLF
Another data set deals with DU-145. As to the kind of experiment: Inhibition of human DU145 cell proliferation. The data set is classed as functional, cell-based.
A further data set relates to B16. As to the kind of experiment: Inhibition of mouse B16 cell proliferation. The data set is classed as functional, cell-based.
The subject of a further data set is NCI-H226. Briefly: Inhibition of human NCI-H226 cell proliferation. It counts as functional, cell-based.
Data set [22] can be described thus: Inhibition of human MDA231 cell proliferation. Particulars: MDA-MB-231. It counts as functional, cell-based.
The target in data set [23] is DNA topoisomerase 2-alpha (Homo sapiens) (UniProt P11388). As to the kind of experiment: Inhibition of human topoisomerase 2-mediated DNA unwinding activity.
Data set [24] deals with A549. As to the kind of experiment: Antitumor activity against human A549 cells after 3 days by MTT assay. It counts as functional, cell-based. Particulars: A549, 72 h.
A further data set has as its system HCT-8. Briefly: Antitumor activity against human HCT8 cells after 3 days by MTT assay. The data set is classed as functional, cell-based. Particulars: HCT-8, 72 h.
Data set [25] has as its system MCF7. Briefly: Antitumor activity against human MCF7 cells after 3 days by MTT assay. It counts as functional, cell-based. Particulars: MCF7, 72 h.
For data set [26], the system named is HT-29. As to the kind of experiment: Antitumor activity against human HT-29 cells after 3 days by MTT assay. Particulars: HT-29, 72 h. The data set is classed as functional, cell-based.
The nature of data set [27]: Inhibition of human […] cell proliferation. It counts as functional, cell-based.
The test system of another data set is P388. Briefly: Inhibition of mouse P388 cell proliferation. The data set is classed as functional, cell-based.
The test system of data set [28] is MCF7. As to the kind of experiment: Inhibition of human MCF7 cell proliferation. It counts as functional, cell-based.
Data set [29] can be described thus: Inhibition of human RPMI8226/S cell proliferation. It counts as functional, cell-based.

The IC50 is the concentration that inhibits the measured activity by half. For orientation: MTD means the largest dose that counted as tolerated. As for `O=C(O)c1cn(C2CC2)c2cc(N3CCNCC3)c(F)cc2c1=O` [CIPROFLOXACIN], the IC50 with PC-3 [1] was found to be 143 µM; in data set [2], 96 µM; in the data set on LoVo [3], 89 µM; with A549 [4], 280 µM; with MCF7 [5], 476 µM; in the data set with HeLa [7] it was 800 µM. The IC50 in the data set with MG-63 is 480 µM; in the data set on NCI-H460 [8], 60 µM; with HeLa [9], 270 µM; in the data set on MCF7 [10] it was 199 µM; in the data set on MCF7 [11], 76 µM; in the data set with A-431, 135 µM. For the same compound, the concentration for half-maximal inhibition (IC50) with EJ was 202 µM; in the data set with SW480 it was 128 µM; with KB, 160 µM; in the data set with SK-MEL, 196 µM; in the data set with MC3T3-E1, 120 µM; in data set [12] it was more than 1 mM. Also, the results for the IC50 in the data set with V79 and with K562 were more than 1 mM and more than 150 µM, respectively. Also, the MTD at 672 h in data set [6] is more than 80 mg/kg. Further, the Activity in the data set on NCI-H460 [13] is 35%; in data set [14], 104 µM.
As for `CC(C)(C)OC(=O)N1CCN(c2cc3c(cc2F)c(=O)c(C(=O)O)cn3C2CC2)CC1`, in data set [15], the remaining at 144 h was more than 99%. Also, the IC50 in the data set with PC-3 [1] amounted to 26 µM; in [2] it was 35 µM; with LoVo [3], 40 µM; in the data set with A549 [4], 18 µM; with MCF7 [5] it was 13 µM. Also, the “Ratio IC50” value in the data set on PC-3 [16], with U373 MG, with LoVo [17], with A549 [18] and in the data set with MCF7 [19] was 2 in each case. Besides, the maximum tolerated dose (MTD) at 672 h in [6] was more than 80 mg/kg.
Turning to `N[C@H]1CCN(c2c(F)cc3c(=O)c(C(=O)O)cn4c3c2Oc2c-4ccc3ccccc23)C1`, the IC50 with HT-29 [20] is 50 nM; in the data set with DU-145, 60 nM; in the data set on B16 it was 200 nM; in the data set on NCI-H226, 30 nM; in data set [22] it was 80 nM. Further, the Activity stood at 0.5 µM in [21] and 10 µM in [23].
As to `NC1CCN(c2c(F)cc3c(=O)c(C(=O)O)cn4c3c2Oc2ccccc2-4)C1` (stereo unspecified), the IC50 with A549 [24] is 1300 nM; in the data set with HCT-8 it was 300 nM; in the data set with MCF7 [25], 800 nM; in the data set with HT-29 [26] it was 500 nM; with HT-29 [20], 200 nM; with DU-145 it was 200 nM. The IC50 is 700 nM in [27], 50 nM in the data set on P388, 700 nM in the data set on MCF7 [28] and 300 nM in data set [29]. Besides, the Activity was 0.5 µM in [21] and 50 µM in [23].
In the case of `O=C(O)c1cn(C2CC2)c2cc(N3CCN(C(=O)CCl)CC3)c(F)cc2c1=O`, in data set [15], the remaining at 144 h is more than 99%. For the same compound, the IC50 in the data set on PC-3 [1] was 8 µM; in data set [2] it was 4 µM; with LoVo [3], 17 µM; in the data set with A549 [4], 10 µM; with MCF7 [5], 23 µM. In addition, the “Ratio IC50” value with PC-3 [16], in the data set on U373 MG, in the data set on LoVo [17], with A549 [18] and with MCF7 [19] was 5 in each case. Besides, the MTD at 672 h in [6] is more than 80 mg/kg.

The values above are taken from ChEMBL document CHEMBL1154114, “7-((4-Substituted)piperazin-1-yl) derivatives of ciprofloxacin: synthesis and in vitro biological evaluation as potential antitumor agents” (Bioorg Med Chem, 2009).
